≈ marks a conversion by molar mass, not a printed value.
Columns and labels:
Plasmodium falciparum [1] = assay: Antiplasmodial activity against multidrug-sensitive asexual blood stage Plasmodium falciparum NF54 strain assessed as reduction in parasite growth after 72 hrs by NBT reagent based LDH assay; type: functional, organism-based; details: NF54, 72 h
[2] = Aqueous solubility of compound in phosphate buffer saline at pH 6.5 incubated for 20 hrs under shaking condition by shake-flask method based HPLC-DAD analysis; type: physicochemical; details: phosphate buffered saline
How it was run: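 Equilibrium aqueous solubility was measured at pH 6.5 using a miniaturized shake-flask method.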

Plasmodium falciparum [3] = assay: Antiplasmodial activity against multidrug-resistant asexual blood stage Plasmodium falciparum K1 strain assessed as reduction in parasite growth after 72 hrs by NBT reagent based LDH assay; type: functional, organism-based; details: K1, 72 h
How it was run: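 Asexual blood-stage K1 (multidrug-resistant) parasites were read out by the parasite lactate dehydrogenase (pLDH) assay. […] Most individual values varied less than 2× (maximum 3×).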

CHO = assay: Cytotoxicity against CHO cells assessed as reduction in cell viability by MTT assay; type: cell-based, Cricetulus griseus; details: chinese hamster
How it was run: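 Cytotoxicity was measured in Chinese hamster ovary (CHO) cells and reported as CC50. The selectivity index is CC50 divided by NF54 IC50.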

[4] = molecular target: Voltage-gated inwardly rectifying potassium channel KCNH2 (Homo sapiens, UniProt Q12809); assay: Inhibition of human ERG by patch clamp method
[5] = Selectivity index, ratio of CC50 for cytotoxicity against CHO cells assessed as reduction in cell viability to IC50 for antiplasmodial activity against multidrug-sensitive Plasmodium falciparum NF54 assessed as reduction in parasite growth; type: toxicity, cell-based; details: hamster, read-out: Ratio CC50/IC50

Sequence of Voltage-gated inwardly rectifying potassium channel KCNH2 (Q12809 whole entry): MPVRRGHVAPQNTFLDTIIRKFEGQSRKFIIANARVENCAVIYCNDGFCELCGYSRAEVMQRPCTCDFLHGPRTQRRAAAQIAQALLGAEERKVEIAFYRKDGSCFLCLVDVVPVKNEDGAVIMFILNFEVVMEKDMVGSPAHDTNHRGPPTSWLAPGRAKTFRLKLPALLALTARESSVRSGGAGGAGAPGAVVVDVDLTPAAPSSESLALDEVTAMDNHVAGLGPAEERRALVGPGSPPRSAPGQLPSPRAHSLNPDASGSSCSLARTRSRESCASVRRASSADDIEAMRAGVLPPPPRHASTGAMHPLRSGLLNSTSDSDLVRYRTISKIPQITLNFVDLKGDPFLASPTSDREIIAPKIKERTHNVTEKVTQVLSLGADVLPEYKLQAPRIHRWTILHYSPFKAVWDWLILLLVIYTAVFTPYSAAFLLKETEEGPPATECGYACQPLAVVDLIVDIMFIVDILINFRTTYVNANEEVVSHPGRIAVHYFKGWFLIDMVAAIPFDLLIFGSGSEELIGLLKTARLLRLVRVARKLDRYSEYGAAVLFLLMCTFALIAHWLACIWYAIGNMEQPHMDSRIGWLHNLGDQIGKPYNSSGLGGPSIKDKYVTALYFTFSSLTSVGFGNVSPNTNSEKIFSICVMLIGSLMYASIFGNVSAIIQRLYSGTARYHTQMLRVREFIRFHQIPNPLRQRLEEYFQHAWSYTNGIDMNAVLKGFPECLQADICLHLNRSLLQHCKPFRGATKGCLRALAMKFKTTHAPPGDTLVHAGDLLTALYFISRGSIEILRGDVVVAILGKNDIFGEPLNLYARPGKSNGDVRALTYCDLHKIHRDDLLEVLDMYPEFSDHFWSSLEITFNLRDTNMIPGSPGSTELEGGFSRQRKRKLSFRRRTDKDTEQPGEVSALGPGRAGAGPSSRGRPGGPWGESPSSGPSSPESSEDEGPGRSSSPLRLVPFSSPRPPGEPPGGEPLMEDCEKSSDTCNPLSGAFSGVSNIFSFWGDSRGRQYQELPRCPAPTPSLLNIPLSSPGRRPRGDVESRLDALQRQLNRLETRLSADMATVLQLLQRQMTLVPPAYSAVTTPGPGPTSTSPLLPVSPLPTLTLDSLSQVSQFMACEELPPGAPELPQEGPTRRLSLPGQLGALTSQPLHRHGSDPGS

Compound	IC50 (Plasmodium falciparum [1]) [nM]	solubility thermodynamic at 20 h [2] [µM]	IC50 (Plasmodium falciparum [3]) [nM]	CC50 (CHO) [nM]	IC50 [4] [nM]	selectivity ratio [5]
CN1CCN(CC2CCN(c3ncnc4[nH]c(-c5cc(F)cc(F)c5)nc34)CC2)CC1	1800	55 (≈ 23.5 µg/mL)				
Fc1cc(F)cc(-c2nc3c(N4CCC(CN5CCC(F)(F)CC5)CC4)nccc3[nH]2)c1	200	< 5	310	26000		
CN(C)C1CCN(c2nccc3[nH]c(-c4cccc(OC(F)(F)F)c4)nc23)CC1	140	180 (≈ 73 µg/mL)	190			
Fc1ccc(-c2nc3c(N4CCNCC4)nccc3[nH]2)cc1F	170	150 (≈ 47.3 µg/mL)	970	8100	3400	
CN1CCOC2(CCN(c3nccc4[nH]c(-c5cc(F)cc(F)c5)cc34)CC2)C1					≤ 3000	
CN1CCN(CC2CCN(c3nccc4[nH]c(-c5cccc(C(=O)O)c5)nc34)CC2)CC1	> 10000	195 (≈ 84.7 µg/mL)		> 50000		
CN1CCN(CC2CCN(c3nccc4[nH]c(C5CCCC5)nc34)CC2)CC1	9300	< 5				
CN1CCN(CC2CCN(c3nccc4[nH]c(-c5cccc(OC(F)(F)F)c5)nc34)CC2)CC1	< 20	200 (≈ 94.9 µg/mL)	12	950		47
Fc1ccc(-c2nc3c(N4CCOCC4)nccc3[nH]2)cc1F	3100					
Fc1ccc(-c2nc3c(N4CCN(CC(F)(F)F)CC4)nccc3[nH]2)cc1F	2300	10 (≈ 3.97 µg/mL)		39000		
Fc1cc(F)cc(-c2nc3c(N4CCC(CN5CCN(CC(F)(F)F)CC5)CC4)nccc3[nH]2)c1	75	180 (≈ 89 µg/mL)	160	40000	≤ 3000	
CN1CCN(CC2CCN(c3nccc4[nH]c(-c5cc(F)cc(F)c5)cc34)CC2)CC1	14	140 (≈ 59.6 µg/mL)	92	2600	5000	
CN1CCN(CC2CCN(c3nccc4[nH]c(-c5cccc(C(=O)N(C)C)c5)nc34)CC2)CC1	1000	180 (≈ 83.1 µg/mL)		> 50000		
CN1CCN(C2CCN(c3nccc4[nH]c(C5CCCC5)nc34)CC2)CC1	> 10000	170 (≈ 62.6 µg/mL)				
NCC1CCN(c2nccc3[nH]c(-c4cccc(OC(F)(F)F)c4)nc23)CC1	68	200 (≈ 78.3 µg/mL)	190	2900		
NC1CCN(c2nccc3[nH]c(-c4ccc(F)c(F)c4)nc23)CC1	110	200 (≈ 65.9 µg/mL)	910	8200		
Fc1ccc(-c2nc3c(N4CCN5CCCC5C4)nccc3[nH]2)cc1F (stereo not given)	220	120 (≈ 42.6 µg/mL)	480	32000		
O=C1CN(c2nccc3[nH]c(-c4ccc(F)c(F)c4)nc23)CCN1	> 10000	< 5				
Fc1ccc(-c2nc3c(C4CCNCC4)nccc3[nH]2)cc1F	> 10000	200 (≈ 62.9 µg/mL)				
Fc1ccc(-c2nc3c(N4CCC(N5CCNCC5)CC4)nccc3[nH]2)cc1C(F)(F)F	36	200 (≈ 89.7 µg/mL)	460	34000		
CN1CCN(C[C@@H]2CCCN(c3nccc4[nH]c(-c5cc(F)cc(F)c5)nc34)C2)CC1	28	145 (≈ 61.8 µg/mL)	130	3200		
Fc1ccc(-c2nc3c(N4CCCNCC4)nccc3[nH]2)cc1F	210	165 (≈ 54.3 µg/mL)	1000	7200		
Fc1ccc(-c2nc3c(N4CCN(c5ccccc5)CC4)nccc3[nH]2)cc1F	> 1000					
CN1CCN(C2CCN(c3nccc4[nH]c(-c5ccc(F)c(F)c5)nc34)CC2)CC1	46	130 (≈ 53.6 µg/mL)	220	5000		110
CN1CCN(C2CCN(c3nccc4[nH]c(-c5cccc(C#N)c5)nc34)CC2)CC1	110		580	16000		
CN1CCN(C(=O)C2CCN(c3nccc4[nH]c(-c5ccc(F)c(F)c5)nc34)CC2)CC1	100	200 (≈ 88.1 µg/mL)	380	> 50000	12000	
CN1CCN(C2CCN(c3nccc4[nH]c(-c5ccc(F)c(C(F)(F)F)c5)nc34)CC2)CC1	58	195 (≈ 90.2 µg/mL)	80	4800		
